What all share (type): functional, cell-based
Assay [1] addresses T1, Solute carrier family 22 member 1 (Rattus norvegicus, UniProt Q63089).
T1 sequence (Q63089 whole entry): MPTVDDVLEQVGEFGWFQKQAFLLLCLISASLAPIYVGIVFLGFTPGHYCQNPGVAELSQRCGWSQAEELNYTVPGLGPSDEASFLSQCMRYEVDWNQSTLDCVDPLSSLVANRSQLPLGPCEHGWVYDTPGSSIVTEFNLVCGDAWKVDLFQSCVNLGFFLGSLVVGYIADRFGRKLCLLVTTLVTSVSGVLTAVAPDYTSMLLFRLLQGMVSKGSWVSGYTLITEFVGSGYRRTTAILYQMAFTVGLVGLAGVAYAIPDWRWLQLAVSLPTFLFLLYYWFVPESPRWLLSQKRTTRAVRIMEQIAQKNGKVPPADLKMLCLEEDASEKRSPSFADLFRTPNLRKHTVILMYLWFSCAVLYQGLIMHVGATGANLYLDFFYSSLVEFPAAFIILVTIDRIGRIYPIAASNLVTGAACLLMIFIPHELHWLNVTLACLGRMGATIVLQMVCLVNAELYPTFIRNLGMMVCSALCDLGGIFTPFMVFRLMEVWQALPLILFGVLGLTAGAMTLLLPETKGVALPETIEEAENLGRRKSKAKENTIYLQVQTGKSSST
Kind of assay: TP_TRANSPORTER: inhibition of TEA uptake (in the absence of bicarbonate) (TEA: 20 uM) in OCT1-expressing HEK293 cells. Summed up: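 Uptake in rOCT1- or rOCT2-expressing stably transfected HEK 293 cells, run in bicarbonate-free Cross-Taggart phosphate buffer, pH 7.4, 25°C. 20 μM [14C]TEA final, 3 s incubation across inhibitor concentrations; ice-cold stopping buffer, centrifugation, washes, scintillation counting.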

The target of assay [2] is T2, Solute carrier family 22 member 2 (Rattus norvegicus, UniProt Q9R0W2).
T2 sequence (Q9R0W2 whole entry): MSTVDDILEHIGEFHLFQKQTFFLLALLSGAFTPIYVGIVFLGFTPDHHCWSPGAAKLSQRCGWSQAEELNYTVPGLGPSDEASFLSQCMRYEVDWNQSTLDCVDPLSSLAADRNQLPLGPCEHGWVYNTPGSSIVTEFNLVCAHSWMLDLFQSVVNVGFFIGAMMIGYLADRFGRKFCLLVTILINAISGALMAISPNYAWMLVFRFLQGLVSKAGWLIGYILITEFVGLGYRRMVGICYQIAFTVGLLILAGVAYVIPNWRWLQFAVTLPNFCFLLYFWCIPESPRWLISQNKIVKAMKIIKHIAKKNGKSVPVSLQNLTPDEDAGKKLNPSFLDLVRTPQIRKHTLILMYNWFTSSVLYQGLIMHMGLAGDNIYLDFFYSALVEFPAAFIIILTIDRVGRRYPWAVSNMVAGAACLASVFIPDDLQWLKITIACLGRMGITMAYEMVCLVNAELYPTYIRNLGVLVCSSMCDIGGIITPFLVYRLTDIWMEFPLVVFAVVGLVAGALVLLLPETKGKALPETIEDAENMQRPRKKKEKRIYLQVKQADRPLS
Nature of the assay: TP_TRANSPORTER: inhibition of TEA uptake (in the presence of bicarbonate) (TEA: 20 uM) in OCT2-expressing HEK293 cells. Summed up: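 Stably rOCT1- or rOCT2-transfected HEK 293 cells suspended in bicarbonate (25 mM) Krebs-Henseleit buffer, pH 7.4 set by 95% O2/5% CO2 bubbling, 25°C. […] Percent of uninhibited control; IC50 mean ± S.E.M. of 3–6 experiments.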

The target of assay [3] is T2, Solute carrier family 22 member 2. Kind of assay: TP_TRANSPORTER: inhibition of TEA uptake (in the absence of bicarbonate) (TEA: 20 uM) in OCT2-expressing HEK293 cells. In a few lines:
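Uptake in rOCT1- or rOCT2-expressing stably transfected HEK 293 cells, run in bicarbonate-free Cross-Taggart phosphate buffer, pH 7.4, 25°C. 20 μM [14C]TEA final, 3 s incubation across inhibitor concentrations; ice-cold stopping buffer, centrifugation, washes, scintillation counting. Expressed relative to control uptake without inhibitor; IC50 mean ± S.E.M. of 3–6 experiments.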

Assay [4] deals with T1, Solute carrier family 22 member 1. Kind of assay: TP_TRANSPORTER: inhibition of TEA uptake (in the presence of bicarbonate) (TEA: 20 uM) in OCT1-expressing HEK293 cells. In a few lines: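 Stably rOCT1- or rOCT2-transfected HEK 293 cells suspended in bicarbonate (25 mM) Krebs-Henseleit buffer, pH 7.4 set by 95% O2/5% CO2 bubbling, 25°C.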
Assay [5] shares this target. Nature of the assay: TP_TRANSPORTER: inhibition of Amantadine uptake (in the presence of bicarbonate) (Amantadine: 10 uM) in OCT1-expressing HEK293 cells. Summed up: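 Rat OCT1 or OCT2 stably transfected HEK 293 cells, grown to 80% confluence, detached and resuspended in KHS (25 mM bicarbonate, pH 7.4, gassed O2/CO2 95%/5%), protein 5–6 mg/ml. […] Highest cyanine863 tested 200 μM. IC50 from 3–6 experiments.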

This passage reports IC50 results from ChEMBL document CHEMBL2074271 (J Pharmacol Exp Ther, 2002).

Each structure is given as a SMILES string. pIC50: −log10 of the molar value. “And” between values parts separate entries of the source, which are not always exact repeats. Equal values may be shown once.

`NC12CC3CC(CC(C3)C1)C2` [AMANTADINE]: the pIC50 in assay [1] is 3.55; in assay [2], 3.68; in assay [3] it was 3.54; in assay [4] it was 3.30.

Turning to `C=C[C@H]1C[N@@]2CC[C@H]1C[C@H]2[C@H](O)c1ccnc2ccc(OC)cc12` [QUININE], the pIC50 in assay [2] is 4.89; in assay [3], 4.42.

As for `CCN(CC)CCNC(=O)c1ccc(N)cc1` [PROCAINAMIDE], the results for the pIC50 in assay [2] and in assay [3] were 4.05 and 3.67, respectively.

With `CC[n+]1c(CC2C=C(C)N=C(c3ccccc3)N2C)ccc2ccccc21` (stereo not drawn) [Cyanine-863], the pIC50 was 6.35 in assay [1]; 4.05 and < 3.70 in assay [5]; 6.00 in assay [2]; 5.92 in assay [3]; 6.40 in assay [4].

As a reminder, the pIC50 is −log10 of the IC50, conventionally taken in molar units.
